Drawing on ChEMBL document CHEMBL1275303, “Synthesis and antimicrobial activity of 2-substituted [4-(1,3,4-oxadiazol-2-yl methyl)] phthalazin-1(2H)-one derivatives” (2010), this text covers zone of inhibition for three compounds.

For experiment [1], the system named is Chrysosporium keratinophilum. Kind of experiment: Antimicrobial activity against Chrysosporium keratinophilum at 50 ug/mL after 72 hrs by well plate method. The class given is functional. Particulars: read-out: IZ. The method in brief: (§1)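 Antifungal well-plate assay on Sabouraud dextrose agar using a 72 h old broth culture of the fungal strain. Wells were filled with compound dissolved in DMSO (100 or 50), and the zone of inhibition around each well was measured. […] served as reference.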

In experiment [2] the test system is Bacillus subtilis. Kind of experiment: Antimicrobial activity against Bacillus subtilis at 100 ug/mL after 24 hrs by well plate method. The class given is functional. Particulars: read-out: IZ. Summed up:
(§2)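 Agar well diffusion in nutrient agar. About 1 cm³ of a 24 h broth culture was placed in sterile dishes, and molten agar at 45 °C was poured over it and set. 6 mm wells were bored and filled with compound in DMSO (100 or 50). Plates were incubated 24 h at 37 °C, and the inhibition zone was read in mm. Duplicate runs, with standard deviation; amoxicillin as reference.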

Experiment [3] concerns Bacillus subtilis. Put plainly: Antimicrobial activity against Bacillus subtilis at 50 ug/mL after 24 hrs by well plate method. It counts as functional. Particulars: read-out: IZ. Summed up: as §2
For experiment [4], the system named is Escherichia coli. Kind of experiment: Antimicrobial activity against Escherichia coli at 50 ug/mL after 24 hrs by well plate method. It counts as functional. The conditions noted are these: read-out: IZ. Summed up: as §2
Experiment [5] relates to Salmonella typhi. Put plainly: Antimicrobial activity against Salmonella typhi at 100 ug/mL after 24 hrs by well plate method. Particulars: Salmonella enterica, read-out: IZ. The class given is functional, Salmonella enterica subsp. enterica serovar Typhi. Summed up: (§3)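 Agar well diffusion in nutrient agar: about 1 cm³ of a 24 h broth culture placed in a sterile dish, molten agar at 45 °C poured over it and allowed to set. 6 mm holes cut with a sterile cork borer and filled with compound solution in DMSO. Incubated 24 h at 37 °C; inhibition zone diameter read in mm. Run in duplicate, standard deviation calculated.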

Experiment [6] deals with Staphylococcus aureus. Kind of experiment: Antimicrobial activity against Staphylococcus aureus at 100 ug/mL after 24 hrs by well plate method. Particulars: read-out: IZ. The class given is functional. Summed up:
as §2

Experiment [7] concerns Candida albicans. Put plainly: Antimicrobial activity against Candida albicans at 50 ug/mL after 72 hrs by well plate method. The conditions noted are these: read-out: IZ. The class given is functional. The method in brief:
as §1

Experiment [8] deals with Candida albicans. Kind of experiment: Antimicrobial activity against Candida albicans at 100 ug/mL after 72 hrs by well plate method. It counts as functional. Particulars: read-out: IZ. Summed up:
as §1

Experiment [9] deals with Escherichia coli. Kind of experiment: Antimicrobial activity against Escherichia coli at 100 ug/mL after 24 hrs by well plate method. It counts as functional. The conditions noted are these: read-out: IZ. The method in brief: as §2
Experiment [10] has as its system Chrysosporium keratinophilum. Put plainly: Antimicrobial activity against Chrysosporium keratinophilum at 100 ug/mL after 72 hrs by well plate method. The class given is functional. Particulars: read-out: IZ. Summed up:
as §1

Experiment [11] deals with Aspergillus flavus. Put plainly: Antimicrobial activity against Aspergillus flavus at 50 ug/mL after 72 hrs by well plate method. It counts as functional. Particulars: read-out: IZ.
Experiment [12] relates to Nannizzia gypsea. Kind of experiment: Antimicrobial activity against Microsporum gypseum at 100 ug/mL after 72 hrs by well plate method. It counts as functional. Particulars: read-out: IZ. The method in brief:
as §1

Experiment [13] relates to Aspergillus flavus. Kind of experiment: Antimicrobial activity against Aspergillus flavus at 100 ug/mL after 72 hrs by well plate method. The conditions noted are these: read-out: IZ. It counts as functional.
Experiment [14] concerns Nannizzia gypsea. Kind of experiment: Antimicrobial activity against Microsporum gypseum at 50 ug/mL after 72 hrs by well plate method. The conditions noted are these: read-out: IZ. The class given is functional. The method in brief:
as §1

In experiment [15] the test system is Staphylococcus aureus. Kind of experiment: Antimicrobial activity against Staphylococcus aureus at 50 ug/mL after 24 hrs by well plate method. It counts as functional. Particulars: read-out: IZ. Summed up: as §2
For experiment [16], the system named is Salmonella typhi. Put plainly: Antimicrobial activity against Salmonella typhi at 50 ug/mL after 24 hrs by well plate method. The class given is functional, Salmonella enterica subsp. enterica serovar Typhi. The conditions noted are these: Salmonella enterica, read-out: IZ. The method in brief: as §3

For the compound `Cc1ccccc1-c1nnc(Cc2nn(CCN3CCOCC3)c(=O)c3ccccc23)o1`, the zone of inhibition at 50 µg/mL in [1] turned out to be 0 mm; in experiment [3], 2.5 mm; in experiment [4] it was 2.5 mm; in experiment [7] it was 0 mm; in experiment [11] it was 1.5 mm; in experiment [14], 1 mm. The zone of inhibition at 50 µg/mL in experiment [15] was determined as 1.5 mm; in experiment [16] it was 2.5 mm. Also, the zone of inhibition at 100 µg/mL turned out to be 4.5 mm in experiment [2]; 5 mm in experiment [5]; 3.5 mm in [6]; 1.5 mm in experiment [8]; 5.5 mm in [9]; 2.5 mm in experiment [10]. For the same compound, the values for the zone of inhibition at 100 µg/mL in experiment [12] and in experiment [13] were 2 mm and 3 mm, respectively.
For the compound `O=c1c2ccccc2c(Cc2nnc(-c3ccsc3)o2)nn1CCN1CCOCC1`, the zone of inhibition at 50 µg/mL in [1] was 3.5 mm; in [3], 3 mm; in experiment [4], 3.5 mm; in [7] it was 4.5 mm; in experiment [11] it was 6.5 mm; in [14] it was 7.5 mm. Besides, the zone of inhibition at 50 µg/mL was determined as 3.5 mm in experiment [15] and 4.5 mm in experiment [16]. Moreover, the zone of inhibition at 100 µg/mL worked out at 6 mm in experiment [2]; 7.5 mm in experiment [5]; 5 mm in experiment [6]; 7.5 mm in experiment [8]; 8.5 mm in experiment [9]; 6.5 mm in [10]. In addition, the zone of inhibition at 100 µg/mL was determined as 10.5 mm in [12] and 9.5 mm in [13].
`O=c1c2ccccc2c(Cc2nnc(-c3ccc(Cl)nc3)o2)nn1CCN1CCOCC1`: the zone of inhibition at 50 µg/mL in experiment [1] amounted to 1.5 mm; in experiment [3], 4.5 mm; in experiment [4], 1.5 mm; in experiment [7], 6.5 mm; in experiment [11], 4.5 mm; in experiment [14] it was 4 mm. Moreover, the zone of inhibition at 50 µg/mL in experiment [15] and in experiment [16] was 3.5 mm throughout. Moreover, the zone of inhibition at 100 µg/mL in [2] worked out at 9 mm; in experiment [5], 6.5 mm; in [6], 7 mm; in [8], 10.5 mm; in [9], 5.5 mm; in experiment [10], 4.5 mm. In addition, the zone of inhibition at 100 µg/mL was found to be 9.5 mm in experiment [12] and 8 mm in [13].
